Screening data (PubChem)
MC4R barr agon – activates human MC4R beta-arrestin recruitment; P32245; U2OS MC4R beta-arrestin complementation, luminescence; percent of melanotan II response, DMSO zero; activation, % at 8.9 µM; 360,000 compounds, 0.98% hits;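 active = activation above a per-plate cutoff, the mean activation of sample wells on that plate plus 3 SD, cut at about 8% in these data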
MsrA act – bovine methionine sulfoxide reductase A activation; activation, % at 10.6 µM; AID 602163; 360,000 compounds, 0.3% hits; purified bovine MsrA, absorbance read-out; in the data active = activation above about 7.5%
MC4R antagonist – human MC4R antagonism in cAMP assay; inhibition, % at 6.5 µM; P32245; MC4R-expressing cells, MTII-stimulated cAMP, LANCE TR-FRET; 360,000 compounds, 0.48% hits;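 active = inhibition above its plate's cutoff, the mean of tested wells on that plate plus 3 SD, cut at about 29% in these data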
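Material – human MC4R-expressing U2OS cells · Repeats – no replicates · Detection – TR-FRET with Eu-cAMP and labeled anti-cAMP, 671 nm · Times – compound 30 min, challenge 1 h, detection 1 h · Compound – single nominal compound dose of 6.5 µM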
MsrA inh – inhibits bovine methionine sulfoxide reductase A | purified bovine MsrA, absorbance read-out | 360,000 compounds, 0.75% hits | AID 651718 | inhibition, % at 15.5 µM; in the data active = inhibition above about 4.5%
MC4R barr ag – human MC4R beta-arrestin agonism confirmation; shares compounds with MC4R barr agon; U2OS MC4R beta-arrestin recruitment, luminescence; scaled DMSO 0%, Melanotan II 100%; activation, % at 8.9 µM; 2,400 compounds, 31% hits; AID 602192;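 active = mean activation across replicates above the hit cutoff set in the earlier primary screen, cut at about 8% in these data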
MOR-DOR barr ag – OPRM1-OPRD1 heterodimer agonism counter-screen. shares compounds with MC4R barr agon. U2OS PathHunter beta-arrestin, beta-gal luminescence; percent of deltorphin B response, DMSO zero. activation, % at 9.2 µM. 2,400 compounds, 5.8% hits. AID 602194;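 active = mean activation across replicates exceeds the hit threshold derived in the earlier primary screen, cut at about 18% in these data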
Each line names hits and unclear results; the compound was inactive in the other large screens (follow-up assays come after a bar, where shown). The list is not random: actives were taken first. Their share in the collection is about 2.3%.

COc1ccccc1-c1cc(NC(C)=O)c2ncc(-c3cccc(C(F)(F)F)c3)n2c1	MC4R barr agon 24.6 | MC4R barr ag 21.9 | MOR-DOR barr ag inactive
C[C@@H]1CN([C@H](C)CO)C(=O)CCCn2cc(nn2)CO[C@H]1CN(C)C(=O)c1cc(-c2ccccc2)on1	none
O=C(COC(=O)c1cc(Br)ccc1O)Nc1ccc2c(c1)OCO2	MC4R barr agon 10 | MC4R barr ag inactive | MOR-DOR barr ag inactive
CCOc1ccc2nc(SCC(=O)NCc3ccco3)sc2c1	none
COc1ccc(Cn2c(C)c(C)c(C#N)c2NC(=O)Nc2ccc(Cl)cc2)cc1	MC4R barr agon 13 | MC4R barr ag inactive | MOR-DOR barr ag inactive
Cc1ccc(C)c(C(=O)CN2C(=O)NC3(CCC(C)CC3)C2=O)c1 (stereo not drawn)	none
Oc1ccccc1O	none
O=C(O)c1ccc(CP(=O)(c2ccccc2)c2ccccc2)cc1	none
CCc1ccc(/C=C2/C(=O)N(c3ccccc3)C(=S)N2CC(=O)OC)s1	MC4R barr agon 10 | MC4R barr ag inactive | MOR-DOR barr ag inactive
O=C(Nc1ccc2nn(-c3ccccc3)nc2c1)c1cccs1	MC4R barr agon 10.5 | MC4R barr ag inactive | MOR-DOR barr ag inactive
CCOc1ccc(CNC(=O)CN2C(=O)C(c3ccccc3)Oc3cccnc32)cc1 (stereo not drawn)	none
Cc1ccccc1NC(=O)Cc1nc(COC(=O)c2cc(Br)ccc2O)cs1	MC4R barr agon 16 | MC4R barr ag inactive | MOR-DOR barr ag inactive
O=C(CCCN1C(=O)/C(=C\c2cccs2)SC1=S)Nc1ccc(O)cc1	MC4R barr agon 10 | MC4R barr ag 16 | MOR-DOR barr ag inactive
O=C(CSc1nnc(-c2cccs2)n1-c1ccccc1)Nc1ccccc1	MC4R barr agon 11 | MC4R barr ag inactive | MOR-DOR barr ag inactive
CCOc1ccc(C(=O)Nc2ccc(NC(=O)c3ccco3)c(Cl)c2)cc1Br	MC4R barr agon 36.4 | MC4R barr ag inactive | MOR-DOR barr ag inactive
Cc1ccc(CNC(=O)CN2C(=O)c3ccccc3S2(=O)=O)cc1	none
COc1ccc(N(CC(=O)N2CCN(Cc3ccc4c(c3)OCO4)CC2)S(C)(=O)=O)cc1OC	none
O=C(NCc1nc(-c2ccccc2)no1)Nc1ccc(F)cc1	none
O=C(Nc1ccc2oc(=O)ccc2c1)c1ccc(-c2cccc(Cl)c2)o1	MC4R barr agon 19.5 | MC4R barr ag inactive | MOR-DOR barr ag inactive
Cc1ccc(/C=N/NC(=O)c2cc(-c3ccc(C)o3)[nH]n2)cc1	none
CSCCC1Nc2ccc(S(=O)(=O)N3CCOCC3)cc2NC1=O (stereo not drawn)	none
COc1ccc(-c2cnc3c(NC(C)=O)cc(-c4cc(F)ccc4OC)cn23)cc1OC	MC4R barr agon 19.3 | MC4R barr ag 26.8 | MOR-DOR barr ag inactive
COc1cc(-c2csc(C)n2)ccc1O	none
CCOc1cc(C(=O)Nc2ccc3c(c2)OCO3)ccc1OCCOc1ccccc1Cl	MC4R barr agon 10.0 | MC4R barr ag 12.2 | MOR-DOR barr ag inactive
C=CCn1c(Cc2cccs2)nnc1SCC(=O)Nc1ccc(C(=O)OCC)cc1	none
CN(C)CCNC(=O)c1cccc(-c2cc(NC=O)c3ncc(-c4cccc(C(F)(F)F)c4)n3c2)c1	MC4R barr agon 23 | MC4R barr ag 29 | MOR-DOR barr ag inactive
O=C(O)C1=CC[C@@H](c2ccc(Cl)cc2)N(S(=O)(=O)c2ccc(Cl)cc2)C1	none
CO/N=C(/CS(=O)Cc1ccc(Cl)cc1)c1ccc(Cl)cc1 (stereo not drawn)	MC4R barr agon 14 | MC4R barr ag inactive | MOR-DOR barr ag inactive
CCNC(=O)COC(=O)c1cc(C)n(-c2ccccc2)c1C	none
CCC(=O)NNc1nc2c(C)cc(C)cc2s1	none
O=C(Nc1ccc(O)c(-c2nc3ccccc3s2)c1)c1cccs1	MC4R barr agon 24.5 | MC4R barr ag inactive | MOR-DOR barr ag inactive
Cc1cccc(OCc2nnc(SC(C)C(=O)O)n2Cc2ccccc2)c1 (stereo not drawn)	none
O=C(Nc1ccc(F)cc1)Nc1sccc1-c1nc2ccccc2s1	MC4R barr agon 25.2 | MC4R barr ag 10.3 | MOR-DOR barr ag inactive
Clc1ccc(Cn2cc(/C=N/n3cnnc3)c3ccccc32)c(Cl)c1	MC4R barr agon 16.1 | MC4R barr ag 11.2 | MOR-DOR barr ag inactive
COc1ccc(-c2cc(NC(C)=O)c3ncc(-c4cccc(C(F)(F)F)c4)n3c2)c(OC)c1	MC4R barr agon 25.9 | MC4R barr ag 25.5 | MOR-DOR barr ag inactive
